In ChEMBL document CHEMBL3244271, “Synthetic sulfur-containing amino acids. Inhibition of transport systems in S37 ascites tumor cells” (J Med Chem, 1978):

Columns and labels:
Format in all cases: cell-based
S37 [1] = assay: Inhibition of L-type amino acid transporter-mediated [3H]-L-histidine uptake in mouse S37 cells assessed as residual activity at 5 mM after 2 mins by liquid scintillation counting analysis relative to control
S37 [2] = assay: Inhibition of A-type amino acid transporter-mediated [3H]-L-histidine uptake in mouse S37 cells assessed as residual activity at 5 mM after 2 mins by liquid scintillation counting analysis relative to control
S37 [3] = assay: Inhibition of A-type amino acid transporter-mediated [3H]-L-histidine uptake in mouse S37 cells assessed as residual activity at 10 mM after 2 mins by liquid scintillation counting analysis relative to control
Method in brief: (§1)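 S37 ascites tumor cells were harvested 6-8 days after transplanting about 0.3 mL of a 1:10 packed-cell suspension. Cells were washed three times in modified Krebs-Ringer phosphate buffer, resuspended, and incubated with [3H]-L-histidine at 10 mM (A system) for 2 min at 20 °C. Uptake was stopped in chilled buffer, and cells were spun, rinsed and weighed wet. Pellets were lysed in 95% EtOH and counted by scintillation. Results are % of control, with duplicate runs on triplicate samples.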

S37 [4] = assay: Inhibition of L-type amino acid transporter-mediated [3H]-L-histidine uptake in mouse S37 cells assessed as residual activity at 10 mM after 2 mins by liquid scintillation counting analysis relative to control
Method in brief: (§2)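 Mouse-passaged S37 ascites cells were collected 6-8 days post-transplant, washed three times and resuspended in modified Krebs-Ringer phosphate buffer. L-system uptake used [3H]-L-histidine at 0.1 mM for 2 min at 20 °C. Incubation ended on pouring into chilled buffer, followed by three centrifugations to remove entrained label. Pellet wet weight was recorded, the EtOH lysate was scintillation-counted, and results are % of control, averaging duplicate runs on triplicate samples.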

S37 [5] = assay: Inhibition of A-type amino acid transporter-mediated [3H]-L-histidine uptake in mouse S37 cells assessed as residual activity after 2 mins by liquid scintillation counting analysis relative to control; method in brief: as §1
S37 [6] = assay: Inhibition of L-type amino acid transporter-mediated [3H]-L-histidine uptake in mouse S37 cells assessed as residual activity after 2 mins by liquid scintillation counting analysis relative to control; method in brief: as §2

## CCSCC[C@H](N)C(=O)O
S37 [1]
  Activity: 11%
S37 [2]
  Activity: 63%

## O=C(O)C1NCCS1 (racemic)
S37 [3]
  Activity: 58%
S37 [4]
  Activity: 63%

## N[C@@H](CS)C(=O)O
S37 [1]
  Activity: 16%
S37 [2]
  Activity: 51%

## O=C(O)[C@@H]1CSCCN1
S37 [1]
  Activity: 51%
S37 [2]
  Activity: 73%

## CC1(C)N[C@H](C(=O)O)CS1
S37 [1]
  Activity: 45%
S37 [2]
  Activity: 68%

## O=C(O)[C@@H]1CSCN1
S37 [1]
  Activity: 72%
S37 [2]
  Activity: 74%

## NC(CCS)C(=O)O (racemic)
S37 [3]
  Activity: 55%
S37 [4]
  Activity: 6%

## N[C@@H](CSCCSC[C@H](N)C(=O)O)C(=O)O
S37 [1]
  Activity: 52%
S37 [2]
  Activity: 70%

## NC1(C(=O)O)CCSCC1
S37 [5]
  Activity: 81%
S37 [6]
  Activity: 31%

## NC1CCSC1=O (stereo unspecified)
S37 [3]
  Activity: 119%
S37 [4]
  Activity: 96%

## CC1N[C@H](C(=O)O)CS1 (stereo partly specified)
S37 [1]
  Activity: 70%
S37 [2]
  Activity: 72%

## O=C(O)C1CCSCN1 (racemic)
S37 [3]
  Activity: 85%
S37 [4]
  Activity: 90%

## CSCC[C@H](N)C(=O)O
S37 [1]
  Activity: 11%
S37 [2]
  Activity: 68%
